Assay results: publication PMC6977340 (Clinical Pharmacology and Therapeutics, 2019)
Values after ≈ are worked out from the molar mass of the structure shown.

What was measured:
CSF Aβ40 [1] = details: multiple-ascending doses over 28 days, healthy subjects ref 32; cited from earlier work
Aβ37 = details: cited from earlier work
Aβ42 = details: cited from earlier work
Aβ38 = details: cited from earlier work
plasma Aβ = experiment: Plasma Aβ levels after single doses; type: in vivo, human; details: following single doses
[2] = Plasma and CSF pharmacokinetics, B7991002 multiple dose; type: in vivo, human; details: for PF-06648671 concentration in CSF, mean: day 14, nonelderly
Notch = details: cell-based assays ref 36; cited from earlier work
CSF Aβ40 [3] = experiment: PK/PD indirect-response model, CSF Aβ40; type: in vivo, human
Method in brief: (§1)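 Population PK/PD fit in NONMEM (FOCE with interaction) for healthy adults. Inputs: serial CSF via lumbar catheter, 2 h predose to 36 h after one fasted oral 150 or 300 mg dose; single lumbar punctures at baseline and day 14 in 40–360 mg q.d. cohorts. Fixed two-compartment PK gave individual plasma concentrations. Indirect-response model: sigmoid inhibition (Aβ40/42) or stimulation (Aβ37/38) of production, with kout turnover. Fixed placebo-drift terms.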

CSF Aβ38 = experiment: PK/PD indirect-response model, CSF Aβ38; type: in vivo, human
Method in brief: as §1

[4] = test system: Aβ42, Aβ40, Aβ37 and Aβ38; details: cited from earlier work
[5] = test system: Aβ42 within the brain and CSF; details: acute oral administration ref 36; cited from earlier work
CSF Aβ42 = experiment: PK/PD indirect-response model, CSF Aβ42; type: in vivo, human
Method in brief: as §1

[6] = Plasma pharmacokinetics, B7991001 single-ascending dose incl. food effect; type: in vivo, human; details: 120 mg fed vs fasted
CSF Aβ37 = experiment: PK/PD indirect-response model, CSF Aβ37; type: in vivo, human
Method in brief: as §1

[7] = Safety/tolerability, B7991002 multiple-ascending dose study; type: in vivo, human; details: doses up to 360 mg q.d. for up to 14 days, healthy young and elderly subjects
Method in brief: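 Healthy subjects aged 18–55 and elderly subjects aged 65–85 took oral doses once daily for 14 days, with about 10 per cohort and placebo control. Dosing was fasted on days 1, 7 and 14, otherwise >1 h from breakfast. Investigators recorded adverse events with severity and causality, plus laboratory tests, physical examinations, ECG monitoring and vital signs.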

[8] = multiple-ascending doses over 28 days, healthy subjects ref 32
[9] = single dosing, healthy subjects ref 33

CNc1nc(Nc2ccc(-n3cnc(C)n3)c(OC)c2)nc2c1CC[C@H]2c1ccc(F)cc1 [BMS‐932481]
Decrease in CSF Aβ40 (CSF Aβ40 [1]): ≤ 74% | Increase in CSF Aβ37 (Aβ37; [8]): up to 545% | Increase in Aβ37 (Aβ37; [9]): up to 12 fold | Decrease in CSF Aβ42 (Aβ42; [8]): up to 77% | Decrease in Aβ42 (Aβ42; [9]): up to 50% | Increase in CSF Aβ38 (Aβ38; [8]): ≤ 69% | Increase in Aβ38 (Aβ38; [9]): ≤ 2 fold

COc1nc(/C=C/c2nc3n(n2)CCC[C@H]3c2ccccc2C(F)(F)F)ccc1-n1cnc(C)c1 [E2212]
Decrease in Aβ42 AUC0–24 hours values (Aβ42; single-ascending doses ref 35): up to 44.1%

Cc1cn(-c2ccc3n(c2=O)CCN([C@@H](C)[C@@H]2CC[C@H](c4cc(F)c(Cl)cc4C(F)(F)F)O2)C3=O)cn1 [PF-06648671, 2‐[(1S)‐1‐{(2S,5R)‐5‐[4‐chloro‐5‐fluoro‐2‐(trifluoromethyl)phenyl]tetrahydrofuran‐2‐yl}ethyl]‐7‐(4‐methyl‐1H‐imidazol‐1‐yl)‐3,4‐dihydro‐2H‐pyrido[1,2‐a]pyrazine‐1,6‐dione]
Rebound effect of plasma Aβ levels over baseline (plasma Aβ): no rebound effect of plasma Aβ levels over baseline was observed | PF-06648671 concentration in CSF, mean ([2]; 40 mg q.d., CV 81%): 3.49 ng/mL | PF-06648671 concentration in CSF, mean ([2]; 360 mg q.d., CV 31%): 27.85 ng/mL | CSF penetration ([2]; CSF:plasma ratio at day 14 about equal to unbound fraction): excellent CSF penetration | Effect on cleavage of Notch or other substrates (Notch): without inhibiting the cleavage of Notch or other substrates | IC50 (CSF Aβ40 [3]; Homo sapiens, read-out: IC50, plasma concentration at half Imax, Aβ40): 1.23 µg/mL (≈ 2.28 µM) | Imax, maximum inhibition achievable, Aβ40 (CSF Aβ40 [3]; PK/PD model estimate): 0.725 | k out, first-order turnover constant of Aβ40 (CSF Aβ40 [3]; PK/PD model estimate): 0.0835 h⁻¹ | Dose predicted to achieve an average 50% reduction in CSF Aβ40 (CSF Aβ40 [3]; steady state, PK/PD model): 250 mg q.d. | EC50 (CSF Aβ38; Homo sapiens, read-out: EC50, plasma concentration at half Emax, Aβ38): 1.77 µg/mL (≈ 3.28 µM) | k out, first-order turnover constant of Aβ38 (CSF Aβ38; PK/PD model estimate): 0.144 h⁻¹ | Emax, maximum response achievable, Aβ38 (CSF Aβ38; PK/PD model estimate, large uncertainty): 0.869 | Effect on Aβ species in cell-based assays [4]: reduced Aβ42 and Aβ40, with concomitant increases in Aβ37 and Aβ38 | Effect on Aβ42 in animals [5]: reduced Aβ42 within the brain and CSF | Predicted reduction in CSF Aβ42 levels (CSF Aβ42; 75 mg): 50% | Predicted reduction in CSF Aβ42 levels (CSF Aβ42; 300 mg): 65% | IC50 (CSF Aβ42; Homo sapiens, read-out: IC50, plasma concentration at half Imax, Aβ42): 0.421 µg/mL (≈ 0.781 µM) | Imax, maximum inhibition achievable, Aβ42 (CSF Aβ42; PK/PD model estimate): 0.744 | k out, first-order turnover constant of Aβ42 (CSF Aβ42; PK/PD model estimate): 0.121 h⁻¹ | Dose predicted to achieve an average 50% reduction in CSF Aβ42 (CSF Aβ42; steady state, PK/PD model): 75 mg q.d. | Delay of median Tmax with food [6]: 3 h | EC50 (CSF Aβ37; Homo sapiens, read-out: EC50, plasma concentration at half Emax, Aβ37): 1.28 µg/mL (≈ 2.38 µM) | Emax, maximum response achievable, Aβ37 (CSF Aβ37; PK/PD model estimate): 5.63 | k out, first-order turnover constant of Aβ37 (CSF Aβ37; PK/PD model estimate): 0.0964 h⁻¹ | Predicted increase in CSF Aβ37 (CSF Aβ37; steady state, within simulated dose ranges): ≤ 500% | Safety profile [7]: good safety profile
